Laboratory results reported in ChEMBL document CHEMBL1136274 (Bioorg Med Chem Lett, 2003).

Columns and labels:
[1] = molecular target: Sphingosine 1-phosphate receptor 5 (Homo sapiens, UniProt Q9H228); test: In vitro binding affinity towards human Sphingosine 1-phosphate receptor 5 expressed in HEK293T cells using [gamma-35S]-GTP as radioligand; assay type: cell-based, HEK-293T
[2] = molecular target: T1, Sphingosine 1-phosphate receptor 1 (Homo sapiens, UniProt P21453); test: In vitro binding affinity towards human Sphingosine 1-phosphate receptor 1 expressed in HEK293T cells using [gamma-35S]-GTP as radioligand; assay type: cell-based, HEK-293T
T1 sequence (P21453 whole entry): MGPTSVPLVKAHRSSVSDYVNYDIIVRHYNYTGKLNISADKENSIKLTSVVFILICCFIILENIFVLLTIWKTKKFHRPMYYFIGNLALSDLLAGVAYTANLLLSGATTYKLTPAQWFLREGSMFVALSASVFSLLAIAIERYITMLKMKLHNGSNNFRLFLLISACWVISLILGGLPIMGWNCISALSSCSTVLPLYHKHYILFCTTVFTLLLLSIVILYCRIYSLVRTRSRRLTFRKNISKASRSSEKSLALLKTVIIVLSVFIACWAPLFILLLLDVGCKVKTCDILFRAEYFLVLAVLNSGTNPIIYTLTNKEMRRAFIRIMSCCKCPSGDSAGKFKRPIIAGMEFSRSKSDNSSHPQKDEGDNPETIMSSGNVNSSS

[3] = molecular target: T2, Sphingosine 1-phosphate receptor 3 (Homo sapiens, UniProt Q99500); test: In vitro binding affinity towards human Sphingosine 1-phosphate receptor 3 expressed in HEK293T cells using [gamma-35S]-GTP as radioligand; Not active; assay type: cell-based; conditions: hek-293t
T2 sequence (Q99500 whole entry): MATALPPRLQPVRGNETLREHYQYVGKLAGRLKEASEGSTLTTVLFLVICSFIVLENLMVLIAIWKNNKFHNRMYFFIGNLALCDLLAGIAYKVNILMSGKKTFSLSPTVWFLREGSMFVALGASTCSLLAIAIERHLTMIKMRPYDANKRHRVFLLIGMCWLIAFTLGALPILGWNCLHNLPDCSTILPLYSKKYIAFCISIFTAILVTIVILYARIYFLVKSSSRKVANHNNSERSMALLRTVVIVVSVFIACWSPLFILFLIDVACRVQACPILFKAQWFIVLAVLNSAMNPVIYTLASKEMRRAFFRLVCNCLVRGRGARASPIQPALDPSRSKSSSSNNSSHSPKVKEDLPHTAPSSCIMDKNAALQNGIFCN

[4] = molecular target: T3, Sphingosine 1-phosphate receptor 4 (Homo sapiens, UniProt O95977); test: In vitro binding affinity towards human Sphingosine 1-phosphate receptor 4 expressed in HEK293T cells using [gamma-35S]-GTP as radioligand; assay type: cell-based, HEK-293T
T3 sequence (O95977 whole entry): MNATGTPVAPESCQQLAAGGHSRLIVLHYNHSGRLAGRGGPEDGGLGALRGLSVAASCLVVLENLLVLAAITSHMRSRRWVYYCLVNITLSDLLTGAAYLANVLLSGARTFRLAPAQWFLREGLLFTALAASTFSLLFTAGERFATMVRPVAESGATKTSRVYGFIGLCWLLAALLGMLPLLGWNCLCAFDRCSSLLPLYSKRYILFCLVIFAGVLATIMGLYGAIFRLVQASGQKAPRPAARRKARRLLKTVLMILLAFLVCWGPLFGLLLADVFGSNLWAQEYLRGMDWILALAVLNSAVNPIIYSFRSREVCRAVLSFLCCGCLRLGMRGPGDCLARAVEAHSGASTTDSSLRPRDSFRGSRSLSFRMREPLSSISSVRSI

[5] = molecular target: T4, Sphingosine 1-phosphate receptor 2 (Homo sapiens, UniProt O95136); test: In vitro binding affinity towards human Sphingosine 1-phosphate receptor 2 expressed in HEK293T cells using [gamma-35S]-GTP as radioligand; Not active; assay type: cell-based; conditions: hek-293t
T4 sequence (O95136 whole entry): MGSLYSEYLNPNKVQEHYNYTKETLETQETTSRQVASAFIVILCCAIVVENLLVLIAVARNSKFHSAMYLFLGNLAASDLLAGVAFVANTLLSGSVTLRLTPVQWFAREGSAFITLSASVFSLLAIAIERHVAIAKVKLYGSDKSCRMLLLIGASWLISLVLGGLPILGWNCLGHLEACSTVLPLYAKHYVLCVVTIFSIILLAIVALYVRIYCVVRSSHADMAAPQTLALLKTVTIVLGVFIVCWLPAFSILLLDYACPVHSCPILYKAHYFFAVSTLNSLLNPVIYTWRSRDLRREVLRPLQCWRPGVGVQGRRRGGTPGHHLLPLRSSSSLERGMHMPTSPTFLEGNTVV

[6] = molecular target: T2, Sphingosine 1-phosphate receptor 3; test: In vitro binding affinity towards human Sphingosine 1-phosphate receptor 3 expressed in HEK293T cells using [gamma-35S]-GTP as radioligand; assay type: cell-based, HEK-293T
[7] = molecular target: T2, Sphingosine 1-phosphate receptor 3; test: In vitro binding affinity towards human Sphingosine 1-phosphate receptor 3 expressed in HEK293T cells using [gamma-35S]-GTP as radioligand (Experiment 2); assay type: cell-based, HEK-293T
Procedure, shortened: (§1)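 Membranes were incubated with test lipid in pH 7.5 buffer (HEPES 50 mM, NaCl 100 mM, MgCl2 5 mM) containing saponin, GDP and 0.1 nM [γ-35S]GTP for 30 min at 30 °C. Bound label was separated by GF/C filtration and counted by scintillation. EC50 is the mean of three experiments.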

[8] = molecular target: T1, Sphingosine 1-phosphate receptor 1; test: In vitro binding affinity towards human Sphingosine 1-phosphate receptor 1 expressed in HEK293T cells using [gamma-35S]-GTP as radioligand. (Experiment 2); assay type: cell-based, HEK-293T; procedure, shortened: as §1
[9] = molecular target: T3, Sphingosine 1-phosphate receptor 4; test: In vitro binding affinity towards human Sphingosine 1-phosphate receptor 4 expressed in HEK293T cells using [gamma-35S]-GTP as radioligand (Experiment 2); assay type: cell-based, HEK-293T; procedure, shortened: as §1
[10] = molecular target: T4, Sphingosine 1-phosphate receptor 2; test: In vitro binding affinity towards human Sphingosine 1-phosphate receptor 2 expressed in HEK293T cells using [gamma-35S]-GTP as radioligand; assay type: cell-based, HEK-293T
[11] = molecular target: T2, Sphingosine 1-phosphate receptor 3; test: In vitro binding affinity towards human S1P3 receptor expressed in HEK293T cells using [gamma-35S]-GTP as radioligand; assay type: cell-based, HEK-293T

Sequence of Sphingosine 1-phosphate receptor 5 (Q9H228 whole entry): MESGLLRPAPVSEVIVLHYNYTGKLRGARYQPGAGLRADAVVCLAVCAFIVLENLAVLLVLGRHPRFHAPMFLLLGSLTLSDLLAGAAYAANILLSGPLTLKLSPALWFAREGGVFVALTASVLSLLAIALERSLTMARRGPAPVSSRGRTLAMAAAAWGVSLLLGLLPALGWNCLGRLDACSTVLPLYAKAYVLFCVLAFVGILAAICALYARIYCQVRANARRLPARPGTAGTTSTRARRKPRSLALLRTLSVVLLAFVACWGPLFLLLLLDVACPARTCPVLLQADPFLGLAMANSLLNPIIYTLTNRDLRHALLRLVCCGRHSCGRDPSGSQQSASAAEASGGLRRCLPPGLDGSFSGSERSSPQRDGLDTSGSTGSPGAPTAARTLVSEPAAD

Row | Compound | EC50 [1] | EC50 [2] | EC50 [4] | EC50 [5] | EC50 [6] | also measured
1 | CCCCCCc1ccc(NC(=O)[C@@H](N)COP(=O)(O)O)cc1.O=C(O)C(F)(F)F | 55 nM | 550 nM | 1500 nM | Not Active |  | EC50 [3]: Not Active
2 | CCCCCCc1ccc(NC(=O)[C@H](N)COP(=O)(O)O)cc1.O=C(O)C(F)(F)F | 43 nM | 260 nM | 880 nM | Not Active |  | EC50 [3]: Not Active
3 | CCCCCCCCCCCCc1ccc(NC(=O)[C@H](N)COP(=O)(O)O)cc1.O=C(O)C(F)(F)F | 160 nM | 130 nM | 1400 nM | Not Active | 740 nM | 
4 | CCCCCCCCCCCCC/C=C/[C@@H](O)[C@@H](N)COP(=O)(O)O |  |  |  |  |  | EC50 [7]: 8.7 nM; EC50 [8]: 4.5 nM; EC50 [9]: 270 nM
5 | CCCCCCCCCCCCCCCCNC(=O)[C@@H](N)COP(=O)(O)O |  |  |  |  |  | EC50 [10]: > 5000 nM
6 | CCCCCCCCc1ccc(NC(=O)[C@@H](N)COP(=O)(O)O)cc1.O=C(O)C(F)(F)F |  | 82 nM |  | Not Active |  | EC50 [11]: 1500 nM
7 | CCCCCCCCCCCCCCNC(=O)[C@H](N)COP(=O)(O)O | > 5000 nM |  |  |  |  | 
8 | CCCCCCCCCCc1ccc(NC(=O)[C@H](N)COP(=O)(O)O)cc1.O=C(O)C(F)(F)F | 41 nM | 8.6 nM | 450 nM | Not Active | 89 nM | 
9 | CCCCCCCCc1ccc(NC(=O)[C@H](N)COP(=O)(O)O)cc1.O=C(O)C(F)(F)F |  | 58 nM |  | Not Active | 450 nM | 
10 | CCCCCCCCCCCCCCNC(=O)[C@@H](N)COP(=O)(O)O | 1610 nM | 397 nM |  |  | 862 nM | EC50 [10]: 2680 nM
